The record followed here is ChEMBL document CHEMBL4431370, “Novel tricyclic poly (ADP-ribose) polymerase-1/2 inhibitors with potent anticancer chemopotentiating activity: Design, synthesis and biological evaluation” (Bioorg Med Chem, 2016).

Bounds are passed on as bounds.

The target of assay [1] is T1, Poly [ADP-ribose] polymerase 1 (Homo sapiens, UniProt P09874). Put plainly: Inhibition of PARP-1 (unknown origin) after 1 hr in presence of NAD+/biotinylated NAD+/slDNA by ELISA.
The target of assay [2] is T1, Poly [ADP-ribose] polymerase 1. Description: Inhibition of PARP-1 (unknown origin) at 100 nM after 1 hr in presence of NAD+/biotinylated NAD+/slDNA by ELISA. Put shortly: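 Histone-coated wells (20 μg/mL in PBS pH 7.4, 4 °C overnight). Reaction buffer 50 mM Tris, 2 mM MgCl2, pH 8.0, with 100 μM NAD+, 25 μM biotinylated NAD+ and 200 nM slDNA. Started with PARP-1 (50 ng/well), 1 h at 30 °C. Detection by streptavidin-HRP for 30 min at 30 °C, then H2O2/luminol in citrate buffer pH 5.4, luminescence read. Inhibition % = (control−treated)/control ×100.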

For assay [3], the system named is MDA-MB-468. Description: Growth inhibition of human MDA-MB-468 cells after 72 hrs by SRB assay. The assay is classed as functional, cell-based.
Assay [4] concerns SW-620. Put plainly: Growth inhibition of human SW620 cells after 72 hrs by SRB assay. The assay is classed as functional, cell-based. For orientation: Sulforhodamine B stains cellular protein and so reports cell mass.
Assay [5] has as its target Poly [ADP-ribose] polymerase 2 (Homo sapiens, UniProt Q9UGN5). Put plainly: Inhibition of PARP-2 (unknown origin) after 1 hr in presence of NAD+/biotinylated NAD+/slDNA by ELISA.
Assay [6] relates to SW-620. Put plainly: Growth inhibition of human SW620 cells at 100 uM after 72 hrs by SRB assay. The assay is classed as functional. The following applies: for inhibition of growth at 100 µM: Homo sapiens, SW-620, 72 h, read-out: GI. The gist of the method: (§1)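 SRB read-out on adherent cells seeded in 96-well plates. Single-agent exposure at 100 μM for 72 h. Cells fixed in trichloroacetic acid for 1 h at 4 °C, stained with 0.4% (w/v) SRB for 20 min at room temperature, washed with 1% acetic acid. Bound dye solubilized in 10 mM Tris, absorbance read at 540 nm. Percent proliferation inhibition reported; means of two independent experiments.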

The subject of assay [7] is MDA-MB-468. Description: Growth inhibition of human MDA-MB-468 cells at 100 uM after 72 hrs by SRB assay. The class given is functional. The settings on record: for inhibition of growth at 100 µM: Homo sapiens, MDA-MB-468, 72 h, read-out: GI. Put shortly: as §1
Assay [8] concerns the target T1, Poly [ADP-ribose] polymerase 1.
Assay [9] shares this target. The settings on record: MDA-MB-468.
For assay [10] the target is unchanged. The settings on record: A549.

T1 sequence (P09874 whole entry): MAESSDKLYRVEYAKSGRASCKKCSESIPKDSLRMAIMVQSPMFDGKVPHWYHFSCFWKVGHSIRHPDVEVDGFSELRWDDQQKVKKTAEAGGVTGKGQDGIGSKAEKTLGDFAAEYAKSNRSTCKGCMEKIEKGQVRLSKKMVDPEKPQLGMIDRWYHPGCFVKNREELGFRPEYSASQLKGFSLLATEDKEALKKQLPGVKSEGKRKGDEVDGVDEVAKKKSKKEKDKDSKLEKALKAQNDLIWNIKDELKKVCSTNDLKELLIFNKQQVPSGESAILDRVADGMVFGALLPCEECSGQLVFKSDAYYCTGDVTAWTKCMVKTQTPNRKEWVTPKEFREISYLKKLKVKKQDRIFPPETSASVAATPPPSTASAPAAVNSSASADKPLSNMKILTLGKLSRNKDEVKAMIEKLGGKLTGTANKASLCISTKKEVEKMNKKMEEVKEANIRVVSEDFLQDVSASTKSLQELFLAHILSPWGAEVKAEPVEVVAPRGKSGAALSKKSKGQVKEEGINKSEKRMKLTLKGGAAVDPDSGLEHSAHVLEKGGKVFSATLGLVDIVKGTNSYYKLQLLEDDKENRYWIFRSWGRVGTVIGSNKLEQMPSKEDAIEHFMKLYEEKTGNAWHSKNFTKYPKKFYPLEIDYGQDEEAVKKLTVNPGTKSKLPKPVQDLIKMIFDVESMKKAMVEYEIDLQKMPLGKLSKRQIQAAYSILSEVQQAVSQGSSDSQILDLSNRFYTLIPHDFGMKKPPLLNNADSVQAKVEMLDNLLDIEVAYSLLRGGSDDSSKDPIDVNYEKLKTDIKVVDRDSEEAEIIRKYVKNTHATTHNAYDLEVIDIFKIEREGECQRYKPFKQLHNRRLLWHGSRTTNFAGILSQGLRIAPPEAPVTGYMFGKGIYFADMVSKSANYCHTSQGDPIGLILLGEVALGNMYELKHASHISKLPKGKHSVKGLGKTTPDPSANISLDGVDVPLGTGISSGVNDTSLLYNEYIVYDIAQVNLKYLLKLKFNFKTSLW
Poly [ADP-ribose] polymerase 2, sequence (Q9UGN5 whole entry): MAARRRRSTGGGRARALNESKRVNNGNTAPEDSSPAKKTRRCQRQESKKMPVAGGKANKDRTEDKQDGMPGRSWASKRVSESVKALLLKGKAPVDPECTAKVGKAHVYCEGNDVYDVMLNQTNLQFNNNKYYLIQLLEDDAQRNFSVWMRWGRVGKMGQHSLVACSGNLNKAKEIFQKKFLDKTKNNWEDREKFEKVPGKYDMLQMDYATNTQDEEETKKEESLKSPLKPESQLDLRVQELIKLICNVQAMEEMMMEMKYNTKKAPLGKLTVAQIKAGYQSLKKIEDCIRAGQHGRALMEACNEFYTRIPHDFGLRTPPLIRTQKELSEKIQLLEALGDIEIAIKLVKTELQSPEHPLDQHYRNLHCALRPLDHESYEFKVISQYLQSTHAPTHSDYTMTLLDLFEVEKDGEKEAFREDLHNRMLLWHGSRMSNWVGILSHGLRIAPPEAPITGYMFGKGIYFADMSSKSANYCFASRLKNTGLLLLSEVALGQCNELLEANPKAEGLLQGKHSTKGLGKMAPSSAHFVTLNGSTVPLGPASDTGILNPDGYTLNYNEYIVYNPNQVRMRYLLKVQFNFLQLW

Regarding `CC(C)N1CCC(c2nc3cncc4c3n2CCNC4=O)CC1`, the IC50 in [1] was found to be 92 nM.

For `O=C1NCCn2c(-c3ccccc3)nc3cncc1c32`, in assay [1], the concentration for half-maximal inhibition (IC50) was 110 nM.

On to `O=C1NCCn2c(C3CCN(C(=O)c4ccccc4Cl)CC3)nc3cncc1c32`, for which the inhibition in assay [2] was < 10%.

As to `CC(C)CN1CCC(c2nc3cncc4c3n2CCNC4=O)CC1`, the 50% effective concentration (EC50) in the assay on MDA-MB-468 [3] (Homo sapiens, MDA-MB-468, 72 h) came out at 18900 nM; in the assay on SW-620 [4] (Homo sapiens, SW-620, 72 h) it was 52600 nM. Moreover, the values for the IC50 in assay [5] and in assay [1] were 7.7 nM and 28 nM, respectively. The inhibition of growth at 100 µM in the assay with SW-620 [6] amounted to 77%; in the assay on MDA-MB-468 [7], 53%.

In the assay on MDA-MB-468 [3] (Homo sapiens, MDA-MB-468, 72 h), `O=C1NCCn2c(-c3ccc(N4CCNCC4)cc3)nc3cncc1c32` returned an EC50 of 94000 nM. For the same compound, the IC50 is 5.5 nM in [5] and 20 nM in [1]. Moreover, the values for the inhibition of growth at 100 µM in the assay on SW-620 [6] and with MDA-MB-468 [7] were 15% and 57%, respectively.

As for `CN(C)Cc1ccc(-c2nc3cncc4c3n2CCNC4=O)cc1`, the 50% inhibitory concentration (IC50) in assay [1] was found to be 28 nM.

On to `CN1CCN(c2ccc(-c3nc4cncc5c4n3CCNC5=O)cc2)CC1`, for which, in [1], the IC50 is 139 nM.

For `O=C1NCCn2c(-c3ccc(CN4CCCCC4)cc3)nc3cncc1c32`, the IC50 in [1] turned out to be 29 nM.

For the compound `O=C1NCCn2c(C3CCN(C(=O)c4cccc(Cl)c4)CC3)nc3cncc1c32`, in assay [2], the inhibition is < 10%.

For the compound `O=C1NCCn2c(C3CCN(C(=O)c4ccc(Cl)cc4)CC3)nc3cncc1c32`, the inhibition in assay [2] is < 10%.

Regarding `O=C1NCCn2c(C3CCN(Cc4ccccc4)CC3)nc3cncc1c32`, in assay [1], the IC50 worked out at 103 nM.

In the case of `CCNCc1ccc(-c2nc3cncc4c3n2CCNC4=O)cc1`, the EC50 in the assay with MDA-MB-468 [3] (Homo sapiens, MDA-MB-468, 72 h) was 4600 nM; in the assay on SW-620 [4] (Homo sapiens, SW-620, 72 h), 23600 nM. For the same compound, the IC50 in assay [5] amounted to 9.9 nM; in assay [1], 11 nM. For the same compound, the inhibition of growth at 100 µM came to 94% in the assay with SW-620 [6] and 82% with MDA-MB-468 [7].

On to `O=C1NCCn2c(C3CCN(C(=O)C4CC4)CC3)nc3cncc1c32`, for which the inhibition in assay [2] was < 10%.

Regarding `CC(C)NCc1ccc(-c2nc3cncc4c3n2CCNC4=O)cc1`, in assay [1], the 50% inhibitory concentration (IC50) came to 58 nM.

On to `O=C1NCCn2c(C3CCN(C(=O)c4ccccc4)CC3)nc3cncc1c32`, for which the inhibition in assay [2] was < 10%.

`CCCCN1CCC(c2nc3cncc4c3n2CCNC4=O)CC1` gave an EC50 in the assay on SW-620 [4] (Homo sapiens, SW-620, 72 h) of 95000 nM. Besides, the inhibition of growth at 100 µM came out at 67% in the assay on SW-620 [6] and 47% with MDA-MB-468 [7]. Moreover, in assay [1], the IC50 turned out to be 21 nM.

Turning to `CCCN1CCC(c2nc3cncc4c3n2CCNC4=O)CC1`, the values for the inhibition of growth at 100 µM with SW-620 [6] and with MDA-MB-468 [7] were 41% and 30%, respectively. Further, in [1], the IC50 was found to be 19 nM.

On to `O=C1NCCn2c(-c3ccc(CN4CCCC4)cc3)nc3cncc1c32`, for which the IC50 in assay [1] amounted to 20 nM.

For the compound `O=C1NCCn2c(C3CCNCC3)nc3cncc1c32`, the inhibition of growth at 100 µM with SW-620 [6] turned out to be 25%; in the assay on MDA-MB-468 [7], 32%. In addition, the IC50 in assay [1] came out at 54 nM.

Take `CC(=O)N1CCC(c2nc3cncc4c3n2CCNC4=O)CC1`: the inhibition in assay [2] is < 10%.

`CC(C)(C)NCc1ccc(-c2nc3cncc4c3n2CCNC4=O)cc1`: the IC50 in assay [1] stood at 75 nM.

With `CNCc1ccc(-c2nc3cncc4c3n2CCNC4=O)cc1`, the EC50 in the assay with MDA-MB-468 [3] (Homo sapiens, MDA-MB-468, 72 h) came out at 81400 nM; in the assay with SW-620 [4] (Homo sapiens, SW-620, 72 h), 89000 nM. Moreover, the figures for the concentration for half-maximal inhibition (IC50) in assay [5] and in assay [1] were 7.2 nM and 13 nM, respectively. The inhibition of growth at 100 µM was 80% in the assay on SW-620 [6] and 71% with MDA-MB-468 [7].

For `C[C@]1(c2nc3c(C(N)=O)cccc3[nH]2)CCCN1` [VELIPARIB], the figures for the concentration for a half-maximal effect (EC50) in the assay on MDA-MB-468 [3] (mda-mb-468) and in the assay on SW-620 [4] (sw-620) were 43000 nM and 27100 nM, respectively. Further, the “growth inhibition (GI)” value in the assay on SW-620 [6] was 95%; in the assay on MDA-MB-468 [7] it was 69%. Further, the PF50 in assay [8] was found to be 3.1; in assay [9], 1.2; in assay [10] it was 1.5.

Broadly, the IC50 is the point on the concentration scale where inhibition reaches its midpoint. Usually inhibition stands for the percentage by which the read-out fell short of the control. Broadly, the EC50 is the concentration at which the effect is half-maximal. A high value points to a need for much substance.
